Data reported in ChEMBL document CHEMBL3286351, “Antibacterial evaluation of structurally amphipathic, membrane active small cationic peptidomimetics: synthesized by incorporating 3-amino benzoic acid as peptidomimetic element” (Eur J Med Chem, 2014).
≈ marks a conversion by molar mass, not a printed value. Where a SMILES comes first, the peptide text is derived from it. [ ]: non-standard residue; d: D form. 3Abz = Nc1cccc(C(=O)O)c1; Orn = NCCC[CH](N)C(=O)O

Tests used:
Bacillus subtilis = assay: Antibacterial activity against Bacillus subtilis MTCC 2763 assessed as growth inhibition after 18 hrs by CLSI microdilution broth assay; format: functional; details: MTCC 2763, 18 h
Staphylococcus aureus [1] = assay: Antibacterial activity against Staphylococcus aureus MTCC 3160 assessed as growth inhibition after 18 hrs by CLSI microdilution broth assay; format: functional; details: MTCC 3160, 18 h
[2] = Retention time of the compound by HPLC analysis; format: physicochemical
How it was run: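 Analytical RP-HPLC on a C18 column (5 µm, 4.6 × 250 mm) at room temperature. Run a linear gradient of 0.5-60% acetonitrile containing 0.05% TFA against water containing 0.05% TFA at 0.5 mL/min.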

Staphylococcus aureus [3] = assay: Antibacterial activity against methicillin-resistant Staphylococcus aureus ATCC BAA-1720 assessed as growth inhibition after 18 hrs by CLSI microdilution broth assay; format: functional; details: ATCC BAA-1720, 18 h
How it was run: (§1)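 Modified CLSI broth microdilution in Mueller-Hinton broth. Wells held 90 µL of about 2 × 10^5 CFU/mL inoculum plus 10 µL of serially diluted peptidomimetic, range 0.7-100 µg/mL. Plates were incubated overnight with agitation at 37 °C and absorbance read at 600 nm after 18 h. Controls: inoculum without compound, and uninoculated broth. Run in triplicate.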

[4] = Induction of hemolysis in human RBC assessed as hemoglobin release after 1 hr by microtiter plate reader analysis; format: cell-based, Erythrocyte; details: for HC10: erythrocyte, 1 h; for HC50 at 1 h: red blood cells
How it was run: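 Freshly isolated human RBCs washed three times in PBS (35 mM phosphate, 150 mM NaCl, pH 7.2) and used as a 4% (v/v) suspension. Mixed 1:1 with twofold serial dilutions of compound, incubated 1 h at 37 °C without agitation, then centrifuged. Supernatant A540 read. PBS defined 0% and 1% Triton X-100 defined 100% lysis; HC50 and HC10 derived.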

[5] = tested on: Staphylococcus epidermidis; assay: Antibacterial activity against methicillin-resistant Staphylococcus epidermidis ATCC 51625 assessed as growth inhibition after 18 hrs by CLSI microdilution broth assay; format: functional; details: ATCC 51625, 18 h; how it was run: as §1
Pseudomonas aeruginosa = assay: Antibacterial activity against Pseudomonas aeruginosa MTCC 2295 assessed as growth inhibition after 18 hrs by CLSI microdilution broth assay; format: functional; details: MTCC 2295, 18 h
Escherichia coli = assay: Antibacterial activity against Escherichia coli MTCC 723 assessed as growth inhibition after 18 hrs by CLSI microdilution broth assay; format: functional; details: MTCC 723, 18 h
[6] = Selectivity ratio of HC50 for hemolysis in human RBC to MIC for Staphylococcus aureus

Row | Compound | MIC (Bacillus subtilis) [µg/mL] | MIC (Staphylococcus aureus [1]) [µg/mL] | Retention_time [2] [min] | MIC (Staphylococcus aureus [3]) [µg/mL] | HC10 [4] [µg/mL] | HC50 at 1 h [4] [µg/mL] | MIC [5] [µg/mL] | MIC (Pseudomonas aeruginosa) [µg/mL] | MIC (Escherichia coli) [µg/mL] | Selectivity ratio [6]
1 | N=C(N)NCCCC(NC(=O)c1cccc(NC(=O)C(CCCNC(=N)N)NC(=O)C(N)Cc2c[nH]c3ccccc23)c1)C(N)=O (centres undefined) (H-WR[3Abz]R-NH2; configuration not given here) | 200 (≈ 315 µM) | 150 (≈ 236 µM) | 24.184 | 150 (≈ 236 µM) | 300 | > 500 | 200 (≈ 315 µM) | > 200 | 200 (≈ 315 µM) | > 3.3
2 | N=C(N)NCCCC(N)C(=O)NC(Cc1c[nH]c2ccccc12)C(=O)NC(CCCNC(=N)N)C(=O)Nc1cccc(C(=O)NC(Cc2c[nH]c3ccccc23)C(=O)NC(CCCNC(=N)N)C(N)=O)c1 (centres undefined) (H-RWR[3Abz]WR-NH2; configuration not given here) | 125 (≈ 128 µM) | 50 (≈ 51.2 µM) | 27.446 | 40 (≈ 40.9 µM) | 210 | 400 | 50 (≈ 51.2 µM) | 120 (≈ 123 µM) | 120 (≈ 123 µM) | 8
3 | N=C(N)NCCCC(NC(=O)C(Cc1c[nH]c2ccccc12)NC(=O)c1cccc(NC(=O)C(CCCNC(=N)N)NC(=O)C(CCCNC(=N)N)NC(=O)C(N)Cc2c[nH]c3ccccc23)c1)C(N)=O (centres undefined) (H-WRR[3Abz]WR-NH2; configuration not given here) | 70 (≈ 71.6 µM) | 15 (≈ 15.4 µM) | 27.66 | 12.5 (≈ 12.8 µM) | 190 | 380 | 10 (≈ 10.2 µM) | 50 (≈ 51.2 µM) | 50 (≈ 51.2 µM) | 25.3
4 | N=C(N)NCCCC(NC(=O)C(Cc1ccccc1)NC(=O)c1cccc(NC(=O)C(Cc2ccccc2)NC(=O)C(CCCNC(=N)N)NC(=O)C(N)Cc2ccccc2)c1)C(N)=O (centres undefined) (H-FRF[3Abz]FR-NH2; configuration not given here) | 150 (≈ 169 µM) | 120 (≈ 135 µM) | 26.225 | 125 (≈ 140 µM) | 125 | 310 | 120 (≈ 135 µM) | > 200 | > 200 | 2.58
5 | N=C(N)NCCCC(NC(=O)C(Cc1c[nH]c2ccccc12)NC(=O)c1cccc(NC(=O)C(CCCNC(=N)N)NC(=O)C(N)Cc2c[nH]c3ccccc23)c1)C(N)=O (centres undefined) (H-WR[3Abz]WR-NH2; configuration not given here) | 75 (≈ 91.4 µM) | 60 (≈ 73.1 µM) | 24.982 | 50 (≈ 60.9 µM) | 220 | 400 | 75 (≈ 91.4 µM) | 120 (≈ 146 µM) | 150 (≈ 183 µM) | 6.66
6 | NCCCC(N)C(=O)NC(Cc1c[nH]c2ccccc12)C(=O)NC(Cc1c[nH]c2ccccc12)C(=O)Nc1cccc(C(=O)NC(CCCN)C(=O)NC(CCCN)C(N)=O)c1 (centres undefined) (H-[Orn]WW[3Abz][Orn][Orn]-NH2; configuration not given here) | 100 (≈ 118 µM) | 50 (≈ 58.8 µM) | 23.979 | 50 (≈ 58.8 µM) | 150 | 440 | 50 (≈ 58.8 µM) | 100 (≈ 118 µM) | 100 (≈ 118 µM) | 8.8
7 | NCCCC(N)C(=O)NC(CCCN)C(=O)NC(Cc1c[nH]c2ccccc12)C(=O)Nc1cccc(C(=O)NC(Cc2c[nH]c3ccccc23)C(=O)NC(CCCN)C(N)=O)c1 (centres undefined) (H-[Orn][Orn]W[3Abz]W[Orn]-NH2; configuration not given here) | 40 (≈ 47 µM) | 7.5 (≈ 8.81 µM) | 24.231 | 10.2 (≈ 12 µM) | 120 | 450 | 12.5 (≈ 14.7 µM) | 50 (≈ 58.8 µM) | 40 (≈ 47 µM) | 60
8 | N=C(N)NCCCC(N)C(=O)NC(CCCNC(=N)N)C(=O)NC(Cc1ccccc1)C(=O)Nc1cccc(C(=O)NC(Cc2ccccc2)C(=O)NC(CCCNC(=N)N)C(N)=O)c1 (centres undefined) (H-RRF[3Abz]FR-NH2; configuration not given here) | 200 (≈ 222 µM) | 150 (≈ 167 µM) | 24.871 | 150 (≈ 167 µM) | 130 | 375 | 170 (≈ 189 µM) | > 200 | > 200 | 2.5
9 | N=C(N)NCCCC(NC(=O)C(CCCNC(=N)N)NC(=O)c1cccc(NC(=O)C(CCCNC(=N)N)NC(=O)C(N)Cc2c[nH]c3ccccc23)c1)C(N)=O (centres undefined) (H-WR[3Abz]RR-NH2; configuration not given here) | 170 (≈ 215 µM) | 100 (≈ 126 µM) | 22.64 | 120 (≈ 152 µM) | 325 | > 500 | 100 (≈ 126 µM) | > 200 | > 200 | > 5
10 | NCCCC(NC(=O)C(CCCN)NC(=O)c1cccc(NC(=O)C(Cc2c[nH]c3ccccc23)NC(=O)C(CCCN)NC(=O)C(N)Cc2c[nH]c3ccccc23)c1)C(N)=O (centres undefined) (H-W[Orn]W[3Abz][Orn][Orn]-NH2; configuration not given here) | 40 (≈ 47 µM) | 25 (≈ 29.4 µM) | 24.782 | 25 (≈ 29.4 µM) | 175 | 450 | 20 (≈ 23.5 µM) | 75 (≈ 88.1 µM) | 70 (≈ 82.3 µM) | 18
11 | N=C(N)NCCCC(NC(=O)C(CCCNC(=N)N)NC(=O)c1cccc(NC(=O)C(Cc2c[nH]c3ccccc23)NC(=O)C(N)Cc2c[nH]c3ccccc23)c1)C(N)=O (centres undefined) (H-WW[3Abz]RR-NH2; configuration not given here) | 70 (≈ 85.3 µM) | 50 (≈ 60.9 µM) | 25.377 | 50 (≈ 60.9 µM) | 150 | 400 | 75 (≈ 91.4 µM) | 125 (≈ 152 µM) | 120 (≈ 146 µM) | 8
12 | NCCCC(N)C(=O)NC(CCCN)C(=O)NC(Cc1ccccc1)C(=O)Nc1cccc(C(=O)NC(Cc2ccccc2)C(=O)NC(CCCN)C(N)=O)c1 (centres undefined) (H-[Orn][Orn]F[3Abz]F[Orn]-NH2; configuration not given here) | > 200 | > 200 | 23.313 | > 200 | 210 | 490 | > 200 | > 200 | > 200 | 
13 | N=C(N)NCCCC(NC(=O)c1cccc(NC(=O)C(N)Cc2c[nH]c3ccccc23)c1)C(N)=O (centres undefined) | > 200 | > 200 | 26.553 | > 200 | 400 | > 500 | > 200 | > 200 | > 200 | 
14 | CN[C@H](CC(C)C)C(=O)N[C@H]1C(=O)N[C@@H](CC(N)=O)C(=O)N[C@H]2C(=O)N[C@H]3C(=O)N[C@H](C(=O)N[C@H](C(=O)O)c4cc(O)cc(O)c4-c4cc3ccc4O)[C@H](O)c3ccc(c(Cl)c3)Oc3cc2cc(c3O[C@@H]2O[C@H](CO)[C@@H](O)[C@H](O)[C@H]2O[C@H]2C[C@](C)(N)[C@H](O)[C@H](C)O2)Oc2ccc(cc2Cl)[C@H]1O [VANCOMYCIN] |  |  |  | 1.5 (≈ 1.04 µM) |  |  |  |  |  | 
